# Screening data as filed in PubChem BioAssay.
# This is a sample that favours compounds with a hit; in the whole collection about 2% have one here.
# NR2E3 ag-1: activates human photoreceptor nuclear receptor NR2E3; 320,000 tested, 0.12% active; GST-NR2E3/biotin-RetCOR TR-FRET, 1536-well; Q9Y5X4; AID 2300; inhibition of corepressor binding, % at 4.78 µM;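 active means percent inhibition above the cutoff of mean plus 3 SD of all tested compounds, set per screening campaign, cut at about 20% in these data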;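 further: 0% = DMSO wells and 100% = biotin wells as full block of FRET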
# Target sequence (Q9Y5X4 whole entry, looked up): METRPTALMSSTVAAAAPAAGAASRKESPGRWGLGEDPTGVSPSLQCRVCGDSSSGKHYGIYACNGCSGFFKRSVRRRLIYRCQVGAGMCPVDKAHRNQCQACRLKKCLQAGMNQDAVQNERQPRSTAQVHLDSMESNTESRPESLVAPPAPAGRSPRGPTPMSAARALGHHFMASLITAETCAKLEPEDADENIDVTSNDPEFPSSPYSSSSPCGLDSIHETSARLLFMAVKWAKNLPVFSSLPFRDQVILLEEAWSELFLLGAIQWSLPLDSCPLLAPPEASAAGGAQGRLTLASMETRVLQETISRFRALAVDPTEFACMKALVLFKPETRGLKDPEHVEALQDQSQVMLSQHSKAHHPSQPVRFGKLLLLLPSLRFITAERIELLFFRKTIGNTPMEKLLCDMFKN
#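 Material: NR2E3–RetCOR corepressor complex | Quantity: 1.35 nM GST-tagged NR2E3 final | Schedule: 5 h at 4 °C | Replication: Singlicate compound wells | Reagent: RetCOR corepressor, biotinylated, 7 nM | Controls: Biotin wells as high control, 0.6% DMSO wells as low control | Signal: TR-FRET, Eu(K)-anti-GST donor, streptavidin-D2 acceptor, ex 340, em 617/671 nm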
# NR2E3 ag-2: human photoreceptor-specific nuclear receptor agonism | CHO-S Gal4-NCOR/VP16-NR2E3 two-hybrid, luciferase | inhibition of corepressor binding, % at 3.98 µM | 360,000 tested, 0.35% active;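 active means inhibition above the mean of all tested compounds plus 3 SD, cut at about 70% in these data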;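 further: 0% = DMSO with NR2E3 transfected cells and 100% = cells lacking NR2E3 construct; higher means lower luciferase signal from less NR2E3 corepressor binding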
# NR1D1 modulator: modulates human Rev-erb alpha binding to DNA; P20393; Rev-erbα–FITC-DNA binding, fluorescence polarization, 90 min; activity, % at 10 µM; 370,000 tested, 0.79% active;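 active means activity above about 14%, limit read from the data; passing the limit was not always enough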;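 further: 0% = DMSO wells with 35 nM protein and 100% = DMSO wells with 750 nM protein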
# PG9 Ab binder: binds the HIV-1 gp120 antibody PG9; 360,000 tested, 0.43% active; TR-FRET gp120-PG9 antibody binding; AID 624416; inhibition, % at 6.7 µM; in the data active means inhibition above about 8.5%
# Neddylation inh: inhibitors of human cullin neddylation | P61081+Q13564 | TR-FRET cullin neddylation, biochemical | calls only at 25 µM | 360,000 tested, 0.58% active | AID 651699; in the data active means inhibition above about 36%
# NR2E3 ag conf: confirmation of human NR2E3 agonists. inhibition, % at 3.98 µM. 2,300 tested, 51% active. shares compounds with NR2E3 ag-2. AID 624378. CHO-S mammalian two-hybrid NR2E3-NCOR, luciferase luminescence;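 active means average inhibition above a cutoff equal to the mean inhibition of all tested compounds plus one SD, cut at about 70% in these data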;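 further: 0% = DMSO in NR2E3 cells and 100% = DMSO in cells lacking NR2E3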
# GAL4-VP16 luc: counter-screen for NR2E3 agonists: GAL4-VP16 reporter inhibitors; shares compounds with NR2E3 ag-2; CHO-S GAL4-VP16 luciferase reporter, luminescence; inhibition, % at 3.98 µM; 2,300 tested, 29% active;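 active means mean inhibition above a cutoff equal to the average over all tested compounds plus one standard deviation, cut at about 70% in these data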;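 further: luciferase from a UAS reporter driven by GAL4-VP16 transactivation; 0% = DMSO with VP16-transfected cells and 100% = DMSO with cells lacking VP16; higher means less reporter light so more repression of VP16 activity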
# Starred values were filed as active, the others as inactive; i = inactive; x = not tested or not shown; + = active, no number.
SMILES,NR2E3 ag-1,NR2E3 ag-2,NR1D1 modulator,PG9 Ab binder,Neddylation inh,NR2E3 ag conf,GAL4-VP16 luc
Cc1cc(Nc2ccc(Cl)cc2)nc(NCc2ccccc2)n1,2,0,8,2,x,x,x
COC(=O)C1=C(C)N(Cc2ccc(C(F)(F)F)cc2)C(=NCc2ccccc2C(F)(F)F)NC1c1ccc(F)cc1 (centres undefined),x,x,9,-1,x,x,x
CC(C)(C)c1ccc(-n2ncc3c2CCCC3NC(=O)C2(C(N)=O)CC2)cc1 (centres undefined),-2,100*,-6,-2,i,92*,81*
Cc1cc2c(nc1C)CCCN2S(=O)(=O)c1ccccc1,x,x,-8,1,x,x,x
COc1ccc(Cc2nnc(NC(=O)c3ccc(OC)c(OC)c3)s2)cc1,4,11,3,8,i,x,x
COc1ccc(NS(=O)(=O)c2ccc(C(=O)N3CCN(c4ccc(F)cc4)CC3)cc2)cc1,x,75*,5,0,i,74*,65
COc1ccccc1CNS(=O)(=O)c1ccc(F)cc1Br,x,x,5,-1,x,x,x
COc1ccc(C2=NN(C(=O)CSc3nnc(C)n3C)C(c3ccco3)C2)cc1 (centres undefined),0,2,-3,-3,i,x,x
Cc1ccc(OCCNS(=O)(=O)c2ccc(N3CCCC3=O)cc2)cc1C,6,93*,-2,-1,i,98*,85*
CC(OC(=O)c1cc(Br)ccc1O)C(=O)Nc1ccc(S(=O)(=O)N2CCCC2)cc1 (centres undefined),-1,52,-1,1,i,-23,-4
CCCCCCCCCC[n+]1cccc2c3ccccc3ccc21,x,96*,-7,0,+,100*,94*
O=C(NC(=S)NCc1ccccc1)c1ccccc1F,-5,6,-5,-1,i,x,x
CCN(CC)c1ccc(-c2nn3c(-c4ccccc4OC)nnc3s2)cc1,1,57,x,x,x,-38,8
O=S1(=O)C[C@@H](N2CCN(CC3CC3)CC2)[C@H](COCc2ccccc2)N1,x,6,-2,-1,i,x,x
Cc1csc2c(N3CCN(C(=O)Nc4ccc(Cl)c(Cl)c4)CC3)ncnc12,3,81*,-2,1,i,97*,84*
Cc1ccc2c(c1)nnn2C1CCN(S(=O)(=O)c2ccc(C(=O)N3C(C)CCCC3C)cc2)CC1 (centres undefined),-1,71*,-1,-3,i,89*,71*
Cc1nc2c(-c3ccccc3)cnn2c(N)c1-c1ccccc1,x,74*,-5,-2,x,55,-6
COC(=O)c1cc(NC(=O)c2c(-c3c(Cl)cccc3Cl)noc2C)ccc1N1CCOCC1,0,-3,-5,-2,i,x,x
Cc1ccc(C(=O)CCC(=O)N2CCN(c3ccccc3O)CC2)cc1,1,49,1,1,i,36,3
CCn1nc(C)c(CNC(=O)c2cc(COc3ccc(F)cc3Cl)on2)c1C,1,51,3,0,i,86*,71*
CCc1c(C)nc(SC/C=C/c2ccccc2)[nH]c1=O,-1,83*,x,x,i,41,43
CCOC(=O)C1=C(COC(=O)/C=C/c2ccc(OC)cc2)NC(=O)NC1C (centres undefined),x,-8,4,-2,i,x,x
N#C/C(=N\Nc1cccc(C(F)(F)F)c1)C(=O)c1ccsc1,-2,80*,6,-1,i,98*,59
Cc1ccc(S(=O)(=O)N2CCN(c3ncnc4sccc34)CC2)cc1C,x,105*,-4,0,i,91*,79*
CC(C)c1ccc(CN2CCSCC2)cc1,1,4,7,2,i,x,x
SMILES,NR2E3 ag-1,NR2E3 ag-2,NR1D1 modulator,PG9 Ab binder,Neddylation inh,NR2E3 ag conf,GAL4-VP16 luc
CCOc1ccc2cc(C#N)c(SCC(=O)NC(C)CC)nc2c1 (centres undefined),2,x,x,x,x,x,x
O=C(CC1C[C@H](C(=O)N2CCCCC2)[C@@]2(CCc3ccccc3)c3[nH]c4ccccc4c3CCN2C1=O)NCCc1ccccn1 (some centres undefined),x,-30,-2,0,i,x,x
COc1ccccc1Cc1c(-c2ccc(F)cc2)nc2c3ccccc3ccn12,x,x,4,-1,x,x,x
Cc1ccc(CNc2nc(C)nc3sc4c(c23)CCC4)cc1,0,67,2,0,i,60,53
Cc1ccc(S(=O)(=O)NCc2ccccc2)cc1C(=O)NCCc1ccc(S(N)(=O)=O)cc1,5,58,-1,0,i,4,1
CC(NNC(=S)N1CCN(c2ccccn2)CC1)c1nccc2ccccc12 (centres undefined),x,83*,-4,-1,i,5,14
COc1ccc(CNC(=O)c2cccc3c(-c4cccnc4)coc23)cc1OC,x,97*,1,-1,i,96*,89*
O=C1c2cc([N+](=O)[O-])ccc2-c2cc(Br)c(N=C(NO)C(F)(F)F)cc21,x,101*,7,0,i,97*,61
c1ccc(CCNc2ncnc3ccccc23)cc1,3,50,2,1,i,89*,70
CN(Cc1ccc(F)cc1)C(=O)c1cccc(S(=O)(=O)N2CCN(c3ccc(F)cc3)CC2)c1,-2,60,8,1,i,38,30
COc1ccc(NC(=O)/C(Cl)=C(/Cl)S(=O)(=O)Cc2ccccc2)cn1,x,83*,-6,-2,i,98*,27
Cc1ccc(CN2CCCCC(NC(=O)c3ccc(N(C)C)cc3)C2=O)cc1 (centres undefined),x,x,2,x,x,x,x
CCOc1ccccc1NC(=O)c1ccc2c(=O)n3c(nc2c1)CCCCC3,-1,1,-2,-1,i,x,x
Nc1ncnc2c1c(-c1ccc(Oc3ccccc3)cc1)cn2C1CCCC1,4,74*,0,0,i,86*,72*
O=C(Nc1cccnc1Cl)c1cc(-c2ccco2)on1,3,7,4,-1,i,x,x
O=C(Nc1ccc(Br)cc1)c1cccc(S(=O)(=O)Nc2cnc3ccccc3c2)c1,2,84*,-1,-2,i,98*,86*
O=S1(=O)C=C[C@H](COCc2ccccc2)N1,x,-11,-9,0,i,x,x
COc1cc(NC(C(=O)Nc2cccc(C(C)=O)c2)c2ccccc2)cc(OC)c1OC (centres undefined),-2,49,5,-3,i,-21,0
CCOc1ccc(Br)cc1S(=O)(=O)NCCN1CCCC1,2,-4,1,-1,i,x,x
COc1ccc(C)cc1NC(=O)c1nnn(Cc2cccc(C(F)(F)F)c2)c1N,0,63,-3,-1,x,85*,22
